Assay results published in ChEMBL document CHEMBL2029273, “Structure-based design of potent and ligand-efficient inhibitors of CTX-M class A β-lactamase” (J Med Chem, 2012).
In brackets after ≈: the same amount, converted by molar mass. Activity calls are given as the source filed them. The calls are words filed in the database; no cut-off is given here.

test system: not listed separately; assay: Inhibition of beta-lactamase CTX-M using nitrocefin as substrate; conditions: not given

| SMILES | Ki |
| --- | --- |
| N#Cc1ccc(C(=O)Nc2cccc(-c3nn[nH]n3)c2)cc1 | Not Active |

same assay, conditions: read-out: Ki

| SMILES | Ki |
| --- | --- |
| O=C(Nc1cccc(-c2nnn[nH]2)c1)c1cccc([N+](=O)[O-])c1 | 3.8 µM |
| O=C(Nc1cccc(-c2nnn[nH]2)c1)c1cccc(Cl)c1 | 6.2 µM |
| O=C(Nc1cccc(-c2nnn[nH]2)c1)c1cccc2[nH]ccc12 | 6.6 µM |
| COC(=O)c1cccc(C(=O)Nc2cccc(-c3nnn[nH]3)c2)c1 | 6.9 µM |
| O=C(Nc1cccc(-c2nnn[nH]2)c1)c1cccc(C2CC2)c1 | 3.1 µM |
| N#Cc1cc(Br)cc(C(=O)Nc2cccc(-c3nnn[nH]3)c2)c1 | 34.1 µM |
| N#Cc1cccc(C(=O)Nc2cccc(-c3nnn[nH]3)c2)c1 | 7.2 µM |
| CC(=O)c1cccc(C(=O)Nc2cccc(-c3nnn[nH]3)c2)c1 | 10.2 µM |
| Cc1cccc(C(=O)Nc2cccc(-c3nnn[nH]3)c2)c1 | 4.5 µM |
| COc1cccc(C(=O)Nc2cccc(-c3nnn[nH]3)c2)c1 | 17.1 µM |
| O=C(Nc1cccc(-c2nnn[nH]2)c1)c1cc(F)cc2[nH]cnc12 | 2.7 µM |

Second part, the compound after the results:

| Ki | SMILES |
| --- | --- |
| 1.9 µM | O=C(Nc1cccc(-c2nnn[nH]2)c1)c1ccc2[nH]ccc2c1 |
| 1 µM | Nc1cc(C(=O)Nc2cccc(-c3nnn[nH]3)c2)cc(C(F)(F)F)c1 |
| 0.63 µM | O=C(Nc1cccc(-c2nnn[nH]2)c1)c1cc(O)cc(C(F)(F)F)c1 |
| 0.57 µM | O=C(Nc1cccc(-c2nnn[nH]2)c1)c1cc(O)cc(Br)c1 |
| 0.089 µM | O=C(Nc1cccc(-c2nnn[nH]2)c1)c1cc(C(F)(F)F)cc2[nH]cnc12 |

test system: Escherichia coli; assay: Antibacterial activity against Escherichia coli expressing CTX-M-9 beta-lactamase assessed as inhibition zone at 15 to 30 ug by disk diffusion assay; format: functional, organism-based; conditions: not given
Method in brief: (§1)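 Disk diffusion: bacteria suspended in sterile water to 0.5 McFarland, diluted a further 10-fold and spread on Mueller-Hinton agar. Plates dried 10 min before disks were applied: cefotaxime 30 μg, inhibitor 30 μg, cefotaxime:inhibitor 30:15 or 30:30 μg, or solvent.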

| SMILES | inhibition zone (IZ) |
| --- | --- |
| O=C(Nc1cccc(-c2nnn[nH]2)c1)c1cc(C(F)(F)F)cc2[nH]cnc12 | inactive |

test system: Escherichia coli; assay: Antibacterial activity against Escherichia coli expressing CTX-M-9 beta-lactamase assessed as increase of cefotaxime inhibition zone at 15 to 30 ug by disk diffusion assay; format: functional, organism-based; conditions: not given; method in brief: as §1

| SMILES | inhibition zone (IZ) |
| --- | --- |
| O=C(Nc1cccc(-c2nnn[nH]2)c1)c1cc(C(F)(F)F)cc2[nH]cnc12 | Dose-dependent effect |

test system: Escherichia coli; assay: Antibacterial activity against Escherichia coli expressing CTX-M-14 beta-lactamase; format: functional; conditions: not given
Method in brief: (§2)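 MIC per CLSI broth dilution in Mueller-Hinton medium. Compound dissolved in DMSO and diluted in medium, DMSO kept below 10%. Tested alone against clinical E. coli isolates carrying the named CTX-M enzyme. Values are the average of three independent experiments.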

| SMILES | MIC |
| --- | --- |
| CO/N=C(\C(=O)N[C@@H]1C(=O)N2C(C(=O)O)=C(COC(C)=O)CS[C@H]12)c1csc(N)n1 [CEFOTAXIME] | 32 µg/mL (≈ 70.3 µM) |
| O=C(Nc1cccc(-c2nnn[nH]2)c1)c1cc(C(F)(F)F)cc2[nH]cnc12 | ≥ 64 µg/mL |

test system: Escherichia coli; assay: Antibacterial activity against Escherichia coli expressing CTX-M-9 beta-lactamase; format: functional; conditions: not given; method in brief: as §2

| SMILES | MIC |
| --- | --- |
| CO/N=C(\C(=O)N[C@@H]1C(=O)N2C(C(=O)O)=C(COC(C)=O)CS[C@H]12)c1csc(N)n1 [CEFOTAXIME] | 64 µg/mL (≈ 141 µM) |
| O=C(Nc1cccc(-c2nnn[nH]2)c1)c1cc(C(F)(F)F)cc2[nH]cnc12 | ≥ 64 µg/mL |

test system: Escherichia coli; assay: Antibacterial activity against Escherichia coli expressing CTX-M-14 beta-lactamase assessed as potentiation of cefotaxime MIC; format: functional; conditions: not given
Method in brief: (§3)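 Combination MIC per CLSI in Mueller-Hinton medium against clinical E. coli isolates carrying the named CTX-M enzyme. Inhibitor in DMSO (below 10%) was paired with cefotaxime at a 1:1 β-lactam:inhibitor ratio. Values are the average of three independent experiments.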

| SMILES | fold change (FC) |
| --- | --- |
| O=C(Nc1cccc(-c2nnn[nH]2)c1)c1cc(C(F)(F)F)cc2[nH]cnc12 | 64 |

test system: Escherichia coli; assay: Antibacterial activity against Escherichia coli expressing CTX-M-9 beta-lactamase assessed as potentiation of cefotaxime MIC; format: functional; conditions: not given; method in brief: as §3

| SMILES | fold change (FC) |
| --- | --- |
| O=C(Nc1cccc(-c2nnn[nH]2)c1)c1cc(C(F)(F)F)cc2[nH]cnc12 | 64 |
